Here are results for two compounds from ChEMBL document CHEMBL2150909, “Imidazo[1,2-a]pyridines: orally active positive allosteric modulators of the metabotropic glutamate 2 receptor” (J Med Chem, 2012).

SMILES strings stand for the structures.

Data set [1] is described as follows: AUC (0 to infinity) in Sprague-Dawley rat at 10 mg/kg, po and 2.5 mg/kg, iv. Type of data set: ADME, organism-based. Particulars: plasma. In outline: (§1)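 Rat PK: compounds formulated in 20% HP-β-CD at pH 4 and given orally and intravenously. Values are geometric means of at least two runs ± SEM.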
Data set [2] can be described thus: Half life in Sprague-Dawley rat at 10 mg/kg, po and 2.5 mg/kg, iv. The settings on record: in vivo. In kind it is ADME, organism-based. In outline: as §1
The nature of data set [3]: Oral bioavailability in Sprague-Dawley rat at 10 mg/kg. In kind it is ADME, organism-based. Particulars: in vivo. The gist of the method:
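Male Sprague-Dawley rats given 10 mg/kg orally and/or 1.25 mg/kg intravenously; compound formulated in 20% HP-β-CD at pH 4. Cmax, tmax, AUC0−inf, t1/2, clearance and oral bioavailability F derived from plasma levels; geometric mean of at least two runs ± SEM.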

Data set [4] in a line: Drug uptake in SPF Swiss mouse brain at 10 mg/kg, sc after 2 hrs. Type of data set: ADME, organism-based. Also on record: dose 10 mg/kg, route subcutaneous. Particulars: read-out: Drug uptake. In outline:
(§2)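 Male Swiss SPF mice dosed subcutaneously at 10 mg/kg in 20% HP-β-CD, pH 4. Brain levels measured in ng/g and plasma levels in ng/mL at the stated time, with brain/plasma ratio; geometric mean of at least two runs ± SEM.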

Data set [5] in a line: Plasma concentration in SPF Swiss mouse at 10 mg/kg, sc after 2 hrs. In kind it is ADME, organism-based. Also on record: dose 10 mg/kg, route subcutaneous. In outline:
as §2

The nature of data set [6]: Tmax in Sprague-Dawley rat at 10 mg/kg, po and 2.5 mg/kg, iv. In kind it is ADME, organism-based. Particulars: in vivo. In outline: as §1
The nature of data set [7]: Metabolic stability of human liver microsomes assessed as compound metabolized at 5 uM after 15 mins. Particulars: read-out: Drug metabolism. Type of data set: ADME, Microsome. The gist of the method:
(§3)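 Test compound at 5 μM incubated 15 min with rat or human liver microsomes; read-out is percent of compound metabolized.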
Background: Liver microsomes are a subcellular fraction often used to study metabolism.

Data set [8] is described as follows: Metabolic stability of Sprague-Dawley rat liver microsomes assessed as compound metabolized at 5 uM after 15 mins. The settings on record: read-out: Drug metabolism. In kind it is ADME, Microsome. The gist of the method: as §3
A short description of data set [9]: Ratio of drug level in brain to plasma of SPF Swiss mouse at 10 mg/kg, sc after 2 hrs. In kind it is ADME, organism-based. Particulars: read-out: BPR. Also on record: dose 10 mg/kg, route subcutaneous. The gist of the method:
(§4)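 Male Swiss SPF mice, single subcutaneous dose of 10 mg/kg in 20% HP-β-CD at pH 4. Brain levels (ng/g) and plasma levels (ng/mL) measured at the stated time after dosing; brain-to-plasma ratio taken from these. Geometric mean of at least two runs ± SEM.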

Data set [10] addresses T1, Metabotropic glutamate receptor 2 (Homo sapiens, UniProt Q14416). In words: Agonist activity at human mGlu 2 expressed in CHO cells assessed as [35S]GTPgammaS binding by liquid scintillation analysis. In kind it is functional, cell-based. In outline:
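Membranes from butyrate-stimulated (5 mM, 24 h) CHO cells expressing human mGlu2. Preincubated 30 min at 30 °C in HEPES pH 7.4 with NaCl, MgCl2, 50 μM GDP and saponin; modulator 0.3 nM–50 μM, no added glutamate. [35S]GTPγS 0.1 nM final, 30 min at 30 °C, filtered, scintillation counted. Nonspecific binding defined with cold GTP; 11 concentrations in duplicate, ≥3 curves.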
In general terms: GTPγS is a poorly hydrolysed GTP analogue; its binding reports G protein activation.
Target sequence in this assay (Q14416 whole entry): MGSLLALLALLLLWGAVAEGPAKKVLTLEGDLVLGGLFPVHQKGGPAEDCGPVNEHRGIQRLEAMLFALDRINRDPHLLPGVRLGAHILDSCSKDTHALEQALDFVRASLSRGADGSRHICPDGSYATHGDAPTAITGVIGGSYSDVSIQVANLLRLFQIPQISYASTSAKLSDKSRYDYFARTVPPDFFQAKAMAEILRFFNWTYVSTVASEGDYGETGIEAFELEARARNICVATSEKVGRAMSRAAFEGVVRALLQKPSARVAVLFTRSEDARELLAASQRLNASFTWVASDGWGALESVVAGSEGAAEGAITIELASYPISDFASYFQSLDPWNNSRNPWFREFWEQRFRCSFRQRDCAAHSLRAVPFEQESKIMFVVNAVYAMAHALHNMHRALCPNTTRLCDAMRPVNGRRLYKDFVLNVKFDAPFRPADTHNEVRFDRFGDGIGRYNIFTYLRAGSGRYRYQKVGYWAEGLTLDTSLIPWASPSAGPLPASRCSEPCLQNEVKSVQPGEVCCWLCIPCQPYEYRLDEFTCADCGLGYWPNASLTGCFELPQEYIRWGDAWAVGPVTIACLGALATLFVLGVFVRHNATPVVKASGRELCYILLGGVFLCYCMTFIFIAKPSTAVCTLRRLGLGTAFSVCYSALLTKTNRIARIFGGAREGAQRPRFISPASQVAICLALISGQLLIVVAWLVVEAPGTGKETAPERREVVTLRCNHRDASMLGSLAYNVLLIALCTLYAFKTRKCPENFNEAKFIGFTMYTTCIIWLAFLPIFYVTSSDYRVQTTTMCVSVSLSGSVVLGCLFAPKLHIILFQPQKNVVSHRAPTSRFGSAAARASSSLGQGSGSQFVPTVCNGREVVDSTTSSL

Data set [11] can be described thus: Drug uptake in SPF Swiss mouse brain at 10 mg/kg, sc after 1 hr. Particulars: read-out: Drug uptake. In kind it is ADME, organism-based. Also on record: dose 10 mg/kg, route subcutaneous. The gist of the method: as §2
A short description of data set [12]: Cmax in Sprague-Dawley rat at 10 mg/kg, po and 2.5 mg/kg, iv. In kind it is ADME, organism-based. Particulars: in vivo. In outline:
as §1

The nature of data set [13]: Ratio of drug level in brain to plasma of SPF Swiss mouse at 10 mg/kg, sc after 1 hr. The settings on record: read-out: BPR. Also on record: dose 10 mg/kg, route subcutaneous. In kind it is ADME, organism-based. The gist of the method: as §4
The nature of data set [14]: Clearance in Sprague-Dawley rat at 10 mg/kg, po and 2.5 mg/kg, iv. Type of data set: ADME, organism-based. Particulars: in vivo.
The target of data set [15] is T1, Metabotropic glutamate receptor 2. In words: Agonist activity at human mGlu 2 expressed in CHO cells by PAM assay relative to glutamate. In kind it is functional, cell-based. In outline:
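The assay measured [35S]GTPγS binding to membranes from CHO cells expressing human mGluR2. Cells were butyrate-stimulated (5 mM, 24 h) before membranes were prepared. Membranes were preincubated for 30 min at 30 °C in HEPES pH 7.4 buffer (NaCl, MgCl2, 50 μM GDP) with compound (0.3 nM–50 μM, 11 concentrations) plus EC25 glutamate. [35S]GTPγS (0.1 nM final) was then added for 30 min at 30 °C. Bound label was collected by filtration and counted. Runs were done at least in triplicate with duplicate points, and a four-parameter logistic fit gave the values.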
Target sequence in this assay (Q14416 19-872 limits assumed): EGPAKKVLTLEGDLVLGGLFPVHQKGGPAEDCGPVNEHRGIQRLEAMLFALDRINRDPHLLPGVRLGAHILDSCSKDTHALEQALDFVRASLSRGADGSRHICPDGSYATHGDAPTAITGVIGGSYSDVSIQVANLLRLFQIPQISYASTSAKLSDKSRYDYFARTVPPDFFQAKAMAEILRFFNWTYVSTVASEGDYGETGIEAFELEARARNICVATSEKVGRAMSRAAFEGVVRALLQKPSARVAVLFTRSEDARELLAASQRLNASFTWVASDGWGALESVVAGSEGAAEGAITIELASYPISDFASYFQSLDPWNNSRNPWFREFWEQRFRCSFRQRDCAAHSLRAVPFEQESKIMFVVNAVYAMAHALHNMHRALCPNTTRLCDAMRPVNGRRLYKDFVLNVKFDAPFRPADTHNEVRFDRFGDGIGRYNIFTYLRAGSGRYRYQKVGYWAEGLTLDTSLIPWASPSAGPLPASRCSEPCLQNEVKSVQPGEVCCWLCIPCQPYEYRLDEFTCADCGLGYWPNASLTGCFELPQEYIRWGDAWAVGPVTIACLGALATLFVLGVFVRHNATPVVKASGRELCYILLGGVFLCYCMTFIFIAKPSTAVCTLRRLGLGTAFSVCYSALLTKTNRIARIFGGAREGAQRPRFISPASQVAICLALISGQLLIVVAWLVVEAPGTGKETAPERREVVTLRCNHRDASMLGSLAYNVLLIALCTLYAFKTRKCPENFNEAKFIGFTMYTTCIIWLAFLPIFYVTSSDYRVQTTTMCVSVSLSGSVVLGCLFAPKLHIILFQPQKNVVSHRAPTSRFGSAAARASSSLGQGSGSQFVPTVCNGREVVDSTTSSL

A short description of data set [16]: Plasma concentration in SPF Swiss mouse at 10 mg/kg, sc after 1 hr. Type of data set: ADME, organism-based. Also on record: dose 10 mg/kg, route subcutaneous. In outline: as §2
The nature of data set [17]: Drug uptake in Sprague-Dawley rat brain at 10 mg/kg, sc after 1 hr. In kind it is ADME, organism-based. Further details: dose 10 mg/kg, route subcutaneous. The settings on record: read-out: Drug uptake. In outline: (§5)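 Brain exposure in male Sprague-Dawley rats after a 10 mg/kg subcutaneous dose, vehicle 20% HP-β-CD at pH 4. Brain level measured in ng/g alongside plasma in ng/mL; geometric mean of at least two runs ± SEM.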

Data set [18] can be described thus: Ratio of drug level in brain to plasma of Sprague-Dawley rat at 10 mg/kg, sc after 2 hrs. In kind it is ADME, organism-based. Also on record: dose 10 mg/kg, route subcutaneous. Particulars: read-out: BPR. In outline: (§6)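 Male Sprague−Dawley rats given 10 mg/kg subcutaneously, vehicle 20% HP-β-CD at pH 4. Plasma (ng/mL) and brain (ng/g) drug levels determined at the listed post-dose time; B/P ratio derived from them. Values are geometric means of at least two runs ± SEM.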

A short description of data set [19]: Ratio of drug level in brain to plasma of Sprague-Dawley rat at 10 mg/kg, sc after 4 hrs. Further details: dose 10 mg/kg, route subcutaneous. Type of data set: ADME, organism-based. The settings on record: brain and plasma, read-out: BPR. In outline:
as §6

Data set [20] can be described thus: Drug uptake in Sprague-Dawley rat brain at 10 mg/kg, sc after 2 hrs. In kind it is ADME, organism-based. Further details: dose 10 mg/kg, route subcutaneous. Particulars: read-out: Drug uptake. The gist of the method: as §5
A short description of data set [21]: Plasma concentration in Sprague-Dawley rat at 10 mg/kg, sc after 4 hrs. Type of data set: ADME, organism-based. Also on record: dose 10 mg/kg, route subcutaneous. The gist of the method:
as §6

Data set [22] is described as follows: Plasma concentration in Sprague-Dawley rat at 10 mg/kg, sc after 1 hr. In kind it is ADME, organism-based. Further details: dose 10 mg/kg, route subcutaneous. In outline:
as §6

Data set [23] in a line: Ratio of drug level in brain to plasma of Sprague-Dawley rat at 10 mg/kg, sc after 1 hr. The settings on record: read-out: BPR. Further details: dose 10 mg/kg, route subcutaneous. In kind it is ADME, organism-based. In outline: as §6
Data set [24] can be described thus: Plasma concentration in Sprague-Dawley rat at 10 mg/kg, sc after 2 hrs. Type of data set: ADME, organism-based. Further details: dose 10 mg/kg, route subcutaneous. The gist of the method: as §6
The nature of data set [25]: Drug uptake in Sprague-Dawley rat brain at 10 mg/kg, sc after 4 hrs. Further details: dose 10 mg/kg, route subcutaneous. The settings on record: read-out: Drug uptake. Type of data set: ADME, organism-based. The gist of the method: as §5

As usually defined, the AUC(0-inf) is total exposure, with the tail of the curve extrapolated. Read a low AUC(0-inf) as low exposure. By half-life is commonly meant the time needed for the level to fall by half in the phase considered. A low value points to rapid decline. Usually bioavailability stands for dose-corrected exposure relative to a reference, in per cent. One may read the Tmax as the time from dosing to the highest level. Broadly, the EC50 is the concentration that produces a half-maximal response. The term Cmax denotes the maximum level reached in the sampled fluid or tissue. A word on the Emax: it is the maximal effect, on the per cent scale that the assay sets.

`N#Cc1c(-c2ccc3c(ccn3C3CCOCC3)c2)ccn2c(CC(F)(F)F)cnc12` returned an AUC(0-inf) in data set [1] of 281 ng·h/mL. The compound also had a half-life in [2] of 55.2 min. This compound gave a bioavailability in data set [3] of 15%. In addition, the results for the concentration at 2 h in data set [4] and in data set [5] were 50 ng/g and 95 ng/mL, respectively. Further, the Tmax in data set [6] stood at 30 min. Also, the metabolised at 0.25 h, 5 µM is 23% in data set [7] and 28% in data set [8]. In addition, the Kp at 2 h in [9] amounted to 0.5. The EC50 in [10] was 501 nM. For the same compound, the concentration at 1 h stood at 704 ng/g in data set [11] and 932 ng/mL in [16]. The compound also showed a peak concentration (Cmax) in data set [12] of 216 ng/mL. The Kp at 1 h in data set [13] worked out at 0.8. For the same compound, in [14], the clearance was 83.3 mL/min/kg. In data set [15], this compound yielded an Emax of 442%.

Regarding `O[C@H]1CC[C@H](Nc2ccc(-c3ccn4c(CC(F)(F)F)cnc4c3Cl)cc2Cl)CC1`, the concentration at 1 h is 1000 ng/g in [17] and 2140 ng/mL in data set [22]. The Kp at 2 h in data set [18] came to 1. Moreover, the Kp at 4 h in [19] stood at 0.7. The metabolised at 0.25 h, 5 µM was determined as 16% in data set [7] and 15% in data set [8]. The EC50 in [10] amounted to 150 nM. Moreover, the concentration at 2 h in data set [20] is 1220 ng/g; in [24], 1280 ng/mL. In addition, the concentration at 4 h in data set [21] turned out to be 708 ng/mL; in data set [25] it was 485 ng/g. In data set [15], the Emax amounted to 293%. Further, the Kp at 1 h in [23] was 0.5.
